Activity calls are given as the source filed them. The rule behind the calls is not given here.
How the values were obtained:
MDA-MB-468 = test: Antiproliferative activity against human MDA-MB-468 cells overexpressing STAT3 assessed as reduction in cell growth incubated for 48 hrs by CCK-8 assay; assay type: functional, cell-based; conditions: MDA-MB-468, 48 h
Procedure, shortened: (§1)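 Cells seeded at 5000-7000/well and allowed to settle for 8 h at 37 °C, 5% CO2. Graded compound concentrations were then added in triplicate (DMSO <0.1%) for 48 h. Medium was replaced with 10% CCK-8 for 4 h (MDA-MB-231, MDA-MB-468) or 1 h (HepG2), and A450 was read. IC50 is mean ± SD of at least three independent experiments. HepG2 was grown in high-glucose DMEM with 10% FBS.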

HepG2 = test: Antiproliferative activity against human HepG2 cells overexpressed STAT3 assessed as reduction in cell growth incubated for 48 hrs by CCK-8 assay; assay type: functional, cell-based; conditions: HepG2, 48 h; procedure, shortened: as §1
MDA-MB-231 [1] = test: Antiproliferative activity against human MDA-MB-231 cells overexpressing STAT3 assessed as reduction in cell growth incubated for 48 hrs by CCK-8 assay; assay type: functional, cell-based; conditions: MDA-MB-231, 48 h; procedure, shortened: as §1
MDA-MB-231 [2] = test: Effect on STAT3 expression in human MDA-MB-231 cells at 0.75 to 3 uM incubated for 24 hrs by Western blot analysis; assay type: functional, cell-based; conditions: dose 0.75-3 µM
Procedure, shortened: (§2)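 MDA-MB-231 cells treated with a range of concentrations for 24 h. RIPA lysates with PMSF, 40 µg protein/lane, on 10% SDS-PAGE, then PVDF. Blocked in 5% milk/TBST for 2 h. Primary antibodies to STAT3, p-STAT3(Y705), STAT1, p-STAT1(Y701), c-Myc and Cyclin D1 overnight at 4 °C; GAPDH as loading control. HRP secondary for 1 h; ECL detection.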

[3] = molecular target: T1, Signal transducer and activator of transcription 3 (Homo sapiens, UniProt P40763); test: Inhibition of STAT3 in human MDA-MB-231 cells assessed as reduction in c-myc expression incubated for 24 hrs by Western blot analysis; assay type: cell-based; conditions: dose 0.75-3 µM; procedure, shortened: as §2
[4] = molecular target: T2, Signal transducer and activator of transcription 1-alpha/beta (Homo sapiens) (UniProt P42224); test: Inhibition of STAT1 in human MDA-MB-231 cells assessed as reduction in STAT1 Y701 phosphorylation at 0.75 to 3 uM incubated for 24 hrs by Western blot analysis; assay type: cell-based; conditions: dose 0.75-3 µM; procedure, shortened: as §2
T2 sequence (whole entry): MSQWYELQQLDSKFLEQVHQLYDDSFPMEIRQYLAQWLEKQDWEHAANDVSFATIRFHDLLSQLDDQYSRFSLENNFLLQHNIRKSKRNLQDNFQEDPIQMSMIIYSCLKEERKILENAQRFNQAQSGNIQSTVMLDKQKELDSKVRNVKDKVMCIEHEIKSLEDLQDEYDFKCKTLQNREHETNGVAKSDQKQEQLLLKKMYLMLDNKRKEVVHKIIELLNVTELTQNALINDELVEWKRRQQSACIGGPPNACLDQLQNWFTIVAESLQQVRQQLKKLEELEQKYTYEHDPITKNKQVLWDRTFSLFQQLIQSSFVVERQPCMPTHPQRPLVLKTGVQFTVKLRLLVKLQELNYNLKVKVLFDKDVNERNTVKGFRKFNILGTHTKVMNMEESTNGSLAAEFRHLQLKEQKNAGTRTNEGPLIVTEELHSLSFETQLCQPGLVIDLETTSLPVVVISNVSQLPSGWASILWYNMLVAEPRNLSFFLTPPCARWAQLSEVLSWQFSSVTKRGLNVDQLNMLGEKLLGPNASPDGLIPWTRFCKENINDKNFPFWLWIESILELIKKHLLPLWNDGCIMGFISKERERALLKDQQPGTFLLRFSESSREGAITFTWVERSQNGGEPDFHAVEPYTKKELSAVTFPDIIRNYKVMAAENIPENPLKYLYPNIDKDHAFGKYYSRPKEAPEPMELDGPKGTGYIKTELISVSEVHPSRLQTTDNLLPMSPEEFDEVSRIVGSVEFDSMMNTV

[5] = molecular target: T1, Signal transducer and activator of transcription 3; test: Inhibition of STAT3 in human MDA-MB-231 cells assessed as reduction in Cyclin D1 expression incubated for 24 hrs by Western blot analysis; assay type: cell-based; conditions: dose 0.75-3 µM; procedure, shortened: as §2
[6] = molecular target: T1, Signal transducer and activator of transcription 3; test: Inhibition of STAT3 in human MDA-MB-231 cells assessed as reduction in STAT3 Y705 phosphorylation incubated for 24 hrs by Western blot analysis; assay type: cell-based; conditions: dose 0.75-3 µM; procedure, shortened: as §2
MDA-MB-231 [7] = test: Effect on STAT1 expression in human MDA-MB-231 cells at 0.75 to 3 uM incubated for 24 hrs by Western blot analysis; assay type: functional, cell-based; conditions: dose 0.75-3 µM; procedure, shortened: as §2
[8] = molecular target: T1, Signal transducer and activator of transcription 3; test: Displacement of 5-FAM-GpYLPQTV-NH2 from His-tagged STAT3 (unknown origin) (127 to 722 residues) incubated for 30 mins followed by fluorescent peptide probe addition and measured after 1 hr by fluorescence polarization based competition binding assay

T1 sequence (P40763 whole entry): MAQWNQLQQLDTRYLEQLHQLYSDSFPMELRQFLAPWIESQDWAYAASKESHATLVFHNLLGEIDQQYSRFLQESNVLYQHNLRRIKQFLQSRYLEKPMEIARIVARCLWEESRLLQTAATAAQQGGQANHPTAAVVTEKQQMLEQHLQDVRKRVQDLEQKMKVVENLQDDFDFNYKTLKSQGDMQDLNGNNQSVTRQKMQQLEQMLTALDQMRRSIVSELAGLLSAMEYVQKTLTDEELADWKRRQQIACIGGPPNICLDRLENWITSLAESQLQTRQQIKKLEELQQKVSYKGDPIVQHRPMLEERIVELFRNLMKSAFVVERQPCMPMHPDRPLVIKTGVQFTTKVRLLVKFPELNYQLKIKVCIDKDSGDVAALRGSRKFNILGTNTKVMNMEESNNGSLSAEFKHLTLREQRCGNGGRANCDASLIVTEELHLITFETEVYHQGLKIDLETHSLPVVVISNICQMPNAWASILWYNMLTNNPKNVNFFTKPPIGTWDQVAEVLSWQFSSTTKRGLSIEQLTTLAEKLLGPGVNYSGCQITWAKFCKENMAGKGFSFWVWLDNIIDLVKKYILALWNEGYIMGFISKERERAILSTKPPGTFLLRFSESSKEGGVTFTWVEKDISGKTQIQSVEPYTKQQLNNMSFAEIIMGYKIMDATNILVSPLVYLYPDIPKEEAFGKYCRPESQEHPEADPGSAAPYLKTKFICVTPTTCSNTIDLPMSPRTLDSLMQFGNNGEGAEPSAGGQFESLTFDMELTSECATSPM

Row | SMILES | IC50 (MDA-MB-468) [nM] | IC50 (HepG2) [nM] | IC50 (MDA-MB-231 [1]) [nM] | further results
1 | CC(=O)c1cc2c(o1)C(=O)C(NC1CCCCC1)=CC2=O | 4130 | 6550 | 2880 | –
2 | CC(=O)c1cc2c(o1)C(=O)C(Nc1ccc(F)cc1)=CC2=O | 7770 | 8010 | 3210 | –
3 | CC(=O)c1cc2c(o1)C(=O)C(Nc1cc(C)cc(F)c1)=CC2=O | 2110 | 5660 | 2620 | –
4 | CC(=O)c1cc2c(o1)C(=O)C(Nc1ccccc1F)=CC2=O | 2000 | 2550 | 2340 | –
5 | COc1ccc(NC2=CC(=O)c3cc(C(C)=O)oc3C2=O)c(C)c1 | 2920 | 5900 | 2460 | –
6 | CC(=O)c1cc2c(o1)C(=O)C(NC1CCC1)=CC2=O | 8840 | 6750 | 4870 | –
7 | O=[N+]([O-])c1ccc2c(c1)S(=O)(=O)C=C2 | 1920 | – | 2640 | –
8 | CC(=O)c1cc2c(o1)C(=O)C(NC1CCOCC1)=CC2=O | 3230 | 6800 | 2070 | –
9 | CC(=O)c1cc2c(o1)C(=O)C(Nc1ccc(C)c(C)c1)=CC2=O | 1850 | 8120 | 2540 | –
10 | CC(=O)c1cc2c(o1)C(=O)C(Nc1ccccc1C(F)(F)F)=CC2=O | 1750 | 4040 | 3120 | –
11 | CC(=O)c1cc2c(o1)C(=O)C(Nc1cccc(F)c1)=CC2=O | 2500 | 5340 | 3500 | –
12 | CC(=O)c1cc2c(o1)C(=O)C(Nc1ccc(C(F)(F)F)cc1)=CC2=O | 2270 | 6170 | 3700 | –
13 | CC(=O)c1cc2c(o1)C(=O)C(Nc1cccc(C)c1)=CC2=O | 4540 | 5500 | 2620 | –
14 | CCc1ccccc1NC1=CC(=O)c2cc(C(C)=O)oc2C1=O | 2460 | 3380 | 2000 | –

Stronger by IC50 (MDA-MB-231 [1]), values ahead:

Row | IC50 (MDA-MB-468) [nM] | IC50 (HepG2) [nM] | IC50 (MDA-MB-231 [1]) [nM] | SMILES | further results
15 | 3300 | 8030 | 1880 | CC(=O)c1cc2c(o1)C(=O)C(Nc1c(C)cccc1C)=CC2=O | –
16 | 1830 | 1510 | 1530 | CC(=O)c1cc2c(o1)C(=O)C(Nc1ccc(N(C)C)cc1)=CC2=O | –
17 | 1160 | 1990 | 1510 | CC(=O)c1cc2c(o1)C(=O)C(Nc1cccc(C(F)(F)F)c1)=CC2=O | –
18 | 1550 | 2360 | 1480 | COc1cccc(NC2=CC(=O)c3cc(C(C)=O)oc3C2=O)c1 | –
19 | 2470 | 7170 | 1230 | CC(=O)c1cc2c(o1)C(=O)C(NC1CCCC1)=CC2=O | –
20 | 1030 | 1540 | 1140 | CC(=O)c1cc2c(o1)C(=O)C(Nc1ccccc1)=CC2=O | –
21 | 1180 | 1040 | 1110 | CC(=O)c1cc2c(o1)C(=O)C(Nc1ccc(OC(C)C)cc1)=CC2=O | –
22 | 1970 | 1830 | 940 | CC(=O)c1cc2c(o1)C(=O)C(NC1CC1)=CC2=O | –
23 | 1050 | 2410 | 920 | COc1ccccc1NC1=CC(=O)c2cc(C(C)=O)oc2C1=O | –
24 | 3120 | 1850 | 900 | CC(=O)c1cc2c(o1)C(=O)C(Nc1ccc(C)cc1)=CC2=O | –
25 | – | 840 | 700 | CC(=O)c1cc2c(o1)C(=O)c1ccccc1C2=O [NAPABUCASIN] | –
26 | 1530 | 2010 | 670 | COc1cc(C)c(NC2=CC(=O)c3cc(C(C)=O)oc3C2=O)c(C)c1 | –
27 | 730 | 1210 | 560 | CC(=O)c1cc2c(o1)C(=O)C(Nc1ccccc1C)=CC2=O | Activity (MDA-MB-231 [2]): inactive; inhibition [3]: Dose-dependent effect; inhibition [4]: inactive; inhibition [5]: Dose-dependent effect; inhibition [6]: Dose-dependent effect; Activity (MDA-MB-231 [7]): inactive; IC50 [8]: 5550 nM; inhibition ([8]; time 1.5 hrs): Dose-dependent effect

Reference: ChEMBL document CHEMBL4765360, “Design, synthesis and biological evaluation of novel potent STAT3 inhibitors based on BBI608 for cancer therapy” (Eur J Med Chem, 2020)
